The structures appear in SMILES notation.

The species named for one assay is Cavia porcellus. Kind of assay: Percent inhibition of slow reacting substance of anaphylaxis (SRS-A) induced contractions of isolated guinea pig ileum at 50 uM concentration. In kind it is functional. A digest of the protocol:
(§1)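 Ileum segments proximal to Peyer's patch from male albino Hartley guinea pigs (400-600 g), in modified Tyrode's at 37.5 °C gassed with 95% O2-5% CO2. Isometric contractions recorded. Partially purified guinea pig SRS-A applied at a level giving 60-80% of maximal contraction until responses are reproducible, then reapplied after incubation with compound. Controls receive vehicle. Inhibition is the mean % change in treated tissue minus the mean % change in controls. FPL-55712 serves as reference.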
One may read the inhibition as the drop in the measured response relative to a control, in per cent. Regarding `Cc1ccc(CCNS(=O)(=O)NS(=O)(=O)NCCc2ccc(C)cc2)cc1`, the inhibition at 50 µM came out at 1%.

For the compound `O=[N+]([O-])c1ccc(CCNS(=O)(=O)NS(=O)(=O)NCCc2ccc([N+](=O)[O-])cc2)cc1`, the inhibition at 50 µM worked out at 19%.

For `O=S(=O)(NCCc1cccc(C(F)(F)F)c1)NS(=O)(=O)NCCc1cccc(C(F)(F)F)c1`, the inhibition at 50 µM worked out at 32%.

As for `O=S(=O)(Nc1ccc(Br)cc1)NS(=O)(=O)Nc1ccc(Br)cc1`, the inhibition at 50 µM was 47%.

On to `O=S(=O)(Nc1cccc(Br)c1)NS(=O)(=O)Nc1cccc(Br)c1`, for which the inhibition at 50 µM stood at 38%.

Turning to `O=S(=O)(Nc1ccc(C(F)(F)F)cc1)NS(=O)(=O)Nc1ccc(C(F)(F)F)cc1`, the inhibition at 50 µM turned out to be 86%.

Consider `O=S(=O)(NCCc1ccc(O)cc1)NS(=O)(=O)NCCc1ccc(O)cc1`, for which the inhibition at 50 µM was 7%.

As to `O=S(=O)(Nc1ccc(Cl)cc1)NS(=O)(=O)Nc1ccc(Cl)cc1`, the inhibition at 50 µM is -2%.

In the case of `N#Cc1ccc(NS(=O)(=O)NS(=O)(=O)Nc2ccc(C#N)cc2)cc1`, the inhibition at 50 µM was -8%.

On to `O=S(=O)(Nc1cccc(F)c1)NS(=O)(=O)Nc1cccc(F)c1`, for which the inhibition at 50 µM came out at 10%.

For the compound `O=S(=O)(Nc1ccc(F)cc1)NS(=O)(=O)Nc1ccc(F)cc1`, the inhibition at 50 µM came out at 1%.

As for `Cc1cccc(NS(=O)(=O)NS(=O)(=O)Nc2cccc(C)c2)c1`, the inhibition at 50 µM came out at 13%.

Regarding `O=S(=O)(Nc1cccc(C(F)(F)F)c1)NS(=O)(=O)Nc1cccc(C(F)(F)F)c1`, the inhibition at 50 µM came out at 34%.

Take `O=S(=O)(NCCc1ccc(Br)cc1)NS(=O)(=O)NCCc1ccc(Br)cc1`: the inhibition at 50 µM was determined as 72%.

Turning to `CSc1cccc(NS(=O)(=O)NS(=O)(=O)Nc2cccc(SC)c2)c1`, the inhibition at 50 µM was 12%.

For the compound `COc1cccc(CCNS(=O)(=O)NS(=O)(=O)NCCc2cccc(OC)c2)c1`, the inhibition at 50 µM was 9%.

Regarding `O=S(=O)(NCCc1cccc(Cl)c1)NS(=O)(=O)NCCc1cccc(Cl)c1`, the inhibition at 50 µM came out at 16%.

`COc1ccccc1CCNS(=O)(=O)NS(=O)(=O)NCCc1ccccc1OC`: the inhibition at 50 µM was determined as 0.2%.

Turning to `CC(=O)c1ccc(NS(=O)(=O)NS(=O)(=O)Nc2ccc(C(C)=O)cc2)cc1`, the inhibition at 50 µM was -11%.

Take `O=S(=O)(Nc1cccc(Cl)c1)NS(=O)(=O)Nc1cccc(Cl)c1`: the inhibition at 50 µM came to 16%.

As to `COc1ccc(CCNS(=O)(=O)NS(=O)(=O)NCCc2ccc(OC)cc2)cc1`, the inhibition at 50 µM came to 18%.

The species named for a further assay is Cavia porcellus. Kind of assay: Percent inhibition of slow reacting substance of anaphylaxis (SRS-A) induced contractions of isolated guinea pig ileum at 10 uM concentration. In kind it is functional. Summed up:
as §1
In the case of `O=S(=O)(NCc1ccccc1)NS(=O)(=O)NCc1ccccc1`, the inhibition at 10 µM stood at 0.2%.

As to `O=S(=O)(Nc1ccc(C(F)(F)F)cc1)NS(=O)(=O)Nc1ccc(C(F)(F)F)cc1`, the inhibition at 10 µM is 24%.

Regarding `O=S(=O)(NCCc1ccccc1Cl)NS(=O)(=O)NCCc1ccccc1Cl`, the inhibition at 10 µM was determined as 8%.

Consider `O=S(=O)(NCCCCc1ccccc1)NS(=O)(=O)NCCCCc1ccccc1`, for which the inhibition at 10 µM was determined as 40%.

With `O=S(=O)(NCCCCCCc1ccccc1)NS(=O)(=O)NCCCCCCc1ccccc1`, the inhibition at 10 µM worked out at 15%.

For `O=S(=O)(NCCc1ccc(Cl)c(Cl)c1)NS(=O)(=O)NCCc1ccc(Cl)c(Cl)c1`, the inhibition at 10 µM was determined as 43%.

As to `O=S(=O)(NCCCCc1ccc(Cl)cc1)NS(=O)(=O)NCCCCc1ccc(Cl)cc1`, the inhibition at 10 µM was 22%.

`O=S(=O)(NCCCCCc1ccccc1)NS(=O)(=O)NCCCCCc1ccccc1`: the inhibition at 10 µM is 8%.

The species entered for a further assay is Cavia porcellus. Kind of assay: Percent inhibition of slow reacting substance of anaphylaxis (SRS-A) induced contractions of isolated guinea pig ileum at 20 uM concentration. Format: functional. A digest of the protocol: as §1
`O=S(=O)(NCCc1ccccc1)NS(=O)(=O)NCCc1ccccc1`: the inhibition at 20 µM was determined as 7%.

With `O=S(=O)(NCCc1ccc(Cl)cc1)NS(=O)(=O)NCCc1ccc(Cl)cc1`, the inhibition at 20 µM amounted to 62%.

Consider `O=S(=O)(Nc1ccccc1)NS(=O)(=O)Nc1ccccc1`, for which the inhibition at 20 µM stood at 6%.

On to `O=S(=O)(NCCCc1ccccc1)NS(=O)(=O)NCCCc1ccccc1`, for which the inhibition at 20 µM came out at 15%.

A further assay is filed under the species Cavia porcellus. Put plainly: Percent inhibition of slow reacting substance of anaphylaxis (SRS-A) induced contractions of isolated guinea pig ileum at 5 uM concentration. In kind it is functional. Summed up:
as §1
As for `CCCCc1ccc(NS(=O)(=O)NS(=O)(=O)Nc2ccc(CCCC)cc2)cc1`, the inhibition at 5 µM worked out at 5%.

Regarding `O=S(=O)(NCCc1cccc(SC(F)(F)F)c1)NS(=O)(=O)NCCc1cccc(SC(F)(F)F)c1`, the inhibition at 5 µM is -6%.

For `CCOC(=O)c1ccc(NS(=O)(=O)NS(=O)(=O)Nc2ccc(C(=O)OCC)cc2)cc1`, the inhibition at 5 µM was -5%.

Values taken from ChEMBL document CHEMBL1122112, “Imidodisulfamides. 1. A novel class of antagonists of slow-reacting substance of anaphylaxis” (1982).
